Results on 14 molecules are retold here after ChEMBL document CHEMBL1140692, “Toward the development of chemoprevention agents. Part II: Chemo-enzymatic synthesis and anti-inflammatory activities of a new class of 5-amino-2-substitutedphenyl-1,3-dioxacycloalkanes” (Bioorg Med Chem, 2007).

The structures appear in SMILES notation.

Series [1] in a line: Permeability from apical to basolateral side of human Caco-2 cell membrane. The series is classed as ADME, cell-based. For orientation: Caco-2 monolayers are a common model of the intestinal barrier.
The test system of the next series is Caco-2. In words: Ratio of permeability from apical to basolateral side over basolateral to apical side of human Caco-2 cell membrane. The series is classed as ADME, cell-based.
In series [2] the test system is Mus musculus. Description: Antiinflammatory activity in Kunming mouse assessed as inhibition of xylene-induced ear edema at 5 mg/kg, po after […]rs. The series is classed as functional. The gist of the method: (§1)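 Male Kunming mice receive the agent orally as a suspension in 0.5% CMC; the vehicle group gets CMC alone. After 30 min, 0.03 ml xylene is applied to both surfaces of the right ear, and the left ear serves as control. At 2 h, mice are killed and 7-mm ear punches are weighed. Edema is taken as right minus left punch weight, and inhibition is calculated versus vehicle. n = 11; ANOVA.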

Series [3] is described as follows: Permeability from basolateral to apical side of human Caco-2 cell membrane. The series is classed as ADME, cell-based.
In series [4] the test system is Mus musculus. In words: Antiinflammatory activity in Kunming mouse assessed as inhibition of xylene-induced ear edema at 10 mg/kg, po after […]rs. The series is classed as functional. The gist of the method:
as §1

Series [5] has as its system Mus musculus. In words: Gastrointestinal toxicity in mouse assessed as tail bleeding time at 200 mg/kg, po after 90 mins. The following applies: in vivo, 1.5 h. Set-up: dose 200 mg/kg, route oral. The series is classed as organism-based. The essentials: (§2)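 Male mice (18–22 g) are dosed orally and compared with an NS group. At 30, 45, 60 and 90 min after dosing, each mouse is restrained in a tube holder and a 2-mm cut is made on the tail. Blood is wiped away every 30 s until flow stops, and the time to cessation is recorded.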

The test system of series [6] is Mus musculus. In words: Gastrointestinal toxicity in mouse assessed as tail bleeding time at 200 mg/kg, po after 30 mins. The series is classed as organism-based. The note with it: in vivo, 0.5 h. Set-up: dose 200 mg/kg, route oral. The gist of the method: as §2
Series [7] has as its system Mus musculus. In words: Gastrointestinal toxicity in mouse assessed as tail bleeding time at 200 mg/kg, po after 60 mins. The series is classed as organism-based. Set-up: dose 200 mg/kg, route oral. The note with it: in vivo, 1 h. The essentials: as §2
For series [8], the system named is Mus musculus. Description: Gastrointestinal toxicity in mouse assessed as tail bleeding time at 200 mg/kg, po after 45 mins. The series is classed as organism-based. Set-up: dose 200 mg/kg, route oral. The note with it: in vivo, 0.75 h. The essentials:
as §2

The nature of series [9]: Inhibition of bovine brain PKC. Set-up: species or system Bos taurus.
Series [10] deals with Mus musculus. Description: Antiinflammatory activity in Kunming mouse assessed as inhibition of xylene-induced ear edema at 20 mg/kg, po after […]rs. The series is classed as functional. The gist of the method:
as §1

The Papp A→B is the apparent permeability from the apical to the basolateral side of a cell layer. For orientation: inhibition in vivo means the share of the control response that was lost under treatment. The Papp B→A is how fast a substance crosses the layer from the basolateral side. Broadly, the IC50 is the midpoint of a concentration-inhibition curve. In series [1], `C[C@@H]1O[C@H](c2ccc([N+](=O)[O-])cc2)OC[C@H]1N` gave a Papp A→B of 12.9 ×10⁻⁶ cm/s. Moreover, the Ratio with Caco-2 amounted to 1.86. The inhibition in vivo at 5 mg/kg in the series with Mus musculus [2] was determined as 40.1%. The molecule further displayed a Papp B→A in series [3] of 6.9 ×10⁻⁶ cm/s. Besides, in the series with Mus musculus [4], the inhibition in vivo at 10 mg/kg is 56.7%. Besides, the Time in the series on Mus musculus [5] is recorded as 119 s; in the series with Mus musculus [6], 117.8 s; with Mus musculus [7], 118.8 s; in the series with Mus musculus [8], 118.1 s. In series [9], the IC50 was found to be 930 µM. Also, the inhibition in vivo at 20 mg/kg with Mus musculus [10] stood at 77.9%.
In series [1], `C[C@@H]1O[C@H](c2ccc(Cl)cc2)OC[C@H]1N` came in with a Papp A→B of 11.7 ×10⁻⁶ cm/s. For the same molecule, the Ratio in the series with Caco-2 was 1.7. Also, the inhibition in vivo at 5 mg/kg in the series on Mus musculus [2] is 29.8%. Besides, the Papp B→A in series [3] was determined as 6.88 ×10⁻⁶ cm/s. In the series on Mus musculus [4], the inhibition in vivo at 10 mg/kg worked out at 46.2%. Moreover, the Time turned out to be 118.6 s in the series on Mus musculus [5], 119.6 s in the series on Mus musculus [6], 118.7 s in the series with Mus musculus [7] and 118.6 s with Mus musculus [8]. In [9], this molecule came in with an IC50 of 1140 µM. The inhibition in vivo at 20 mg/kg in the series on Mus musculus [10] came out at 67.9%.
The molecule `C[C@@H]1O[C@@H](c2ccc([N+](=O)[O-])cc2)OC[C@H]1NC(=O)Cc1ccccc1` had a Papp A→B in series [1] of 10.4 ×10⁻⁶ cm/s. For the same molecule, in the series on Caco-2, the Ratio was found to be 1.49. In [3], this molecule gave a Papp B→A of 6.98 ×10⁻⁶ cm/s.
On to `C[C@@H]1O[C@H](/C=C/c2ccccc2)OC[C@H]1NC(=O)Cc1ccccc1`, for which the Papp A→B in series [1] was found to be 8.8 ×10⁻⁶ cm/s. In addition, the Ratio in the series on Caco-2 came out at 1.23. The Papp B→A in series [3] is 7.15 ×10⁻⁶ cm/s.
The molecule `C[C@@H]1O[C@@H](c2ccc(Cl)cc2)OC[C@H]1NC(=O)Cc1ccccc1` came in with a Papp A→B in series [1] of 10.2 ×10⁻⁶ cm/s. In the series with Caco-2, the Ratio is listed as 1.46. In series [3], this molecule displayed a Papp B→A of 7 ×10⁻⁶ cm/s.
`C[C@@H]1O[C@@H](C=Cc2ccccc2)OC[C@H]1N`: in series [1], the Papp A→B was determined as 10.2 ×10⁻⁶ cm/s. Besides, the Ratio with Caco-2 is 1.43. Besides, the Papp B→A in series [3] amounted to 7.17 ×10⁻⁶ cm/s. Besides, the Time stood at 119.2 s in the series on Mus musculus [5], 117.2 s in the series with Mus musculus [6], 118.4 s with Mus musculus [7] and 118.6 s with Mus musculus [8]. Besides, in series [9], inhibition was half-maximal at 1620 µM (IC50). Further, in the series on Mus musculus [10], the inhibition in vivo at 20 mg/kg was determined as 52.9%.
Molecule `O=C(Cc1ccccc1)N[C@H]1CO[C@@H](/C=C/c2ccccc2)OC1` displayed a Papp A→B in series [1] of 8.97 ×10⁻⁶ cm/s. For the same molecule, the Ratio in the series with Caco-2 was 1.14. Besides, the Papp B→A in series [3] stood at 7.87 ×10⁻⁶ cm/s.
Taken in the same sequence, the figures for `O=C(Cc1ccccc1)N[C@H]1CO[C@H](/C=C/c2ccccc2)OC1` were 8.86 ×10⁻⁶ cm/s, 1.21 and 7.32 ×10⁻⁶ cm/s.
With `C[C@@H]1O[C@H](C=Cc2ccccc2)OC[C@H]1N`, the Papp A→B in series [1] was determined as 10.3 ×10⁻⁶ cm/s. For the same molecule, in the series on Caco-2, the Ratio is listed as 1.46. In series [3], this molecule had a Papp B→A of 7.06 ×10⁻⁶ cm/s. For the same molecule, the Time was 117.7 s with Mus musculus [5], 120.7 s with Mus musculus [6], 117.6 s in the series with Mus musculus [7] and 120.2 s with Mus musculus [8]. In series [9], this molecule gave an IC50 of 1700 µM. Further, the inhibition in vivo at 20 mg/kg with Mus musculus [10] came to 51.6%.
As for `C[C@@H]1O[C@H](c2ccc([N+](=O)[O-])cc2)OC[C@H]1NC(=O)Cc1ccccc1`, the Papp A→B in series [1] stood at 10.3 ×10⁻⁶ cm/s. Also, the Ratio with Caco-2 amounted to 1.49. In addition, in series [3], the Papp B→A was 6.93 ×10⁻⁶ cm/s.
Consider `O=C(Cc1ccccc1)N[C@H]1CCO[C@H](c2ccc(Cl)cc2)OC1`, for which, in series [9], 2920 µM corresponded to half-maximal inhibition (IC50).
Consider `C[C@@H]1O[C@H](c2ccc(Cl)cc2)OC[C@H]1NC(=O)Cc1ccccc1`, for which, in [1], the apparent permeability from apical to basolateral (Papp A→B) came out at 10.2 ×10⁻⁶ cm/s. In the series with Caco-2, the Ratio stood at 1.48. Moreover, the Papp B→A in series [3] was found to be 6.86 ×10⁻⁶ cm/s.
The molecule `O=C(Cc1ccccc1)N[C@H]1CO[C@H](c2cccc([N+](=O)[O-])c2)OC1` returned an IC50 in [9] of 2900 µM.
Same read-out and setting: the value for `O=C(Cc1ccccc1)N[C@H]1CCO[C@H](c2ccc([N+](=O)[O-])cc2)OC1` was 2860 µM.
